This sample holds only a part of the variants without activity.
B1: tRNA (parent)
chain: GUUCCGUUGGCGUAAUGGUAACGCGUCUCCCUCCUAAGGAGAAGACUGCGGGUUCGAGUCCCGUACGGAACG

Variants of: B1
Assay: yeast fitness relative to wild type (ratio to wild type); higher = fitter; tRNA-Arg(CCU), competitive growth, 37 C, YPD
Procedure, shortened: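 For this measurement, the tRNA-Arg(CCU) gene was varied by chemical synthesis at a 3% per-site mutation rate across 69 sites, and each variant was placed at the native genomic locus in Saccharomyces cerevisiae. The pooled strains went through a 24-hour competition in YPD at 37°C in six parallel replicates, with amplicons from start and end populations read by 100-nucleotide paired-end sequencing. Darwinian fitness relative to wild type followed from the change in each genotype's frequency. Genotypes needed ≥ 100 starting reads, and estimates < 0.5 were set to 0.5.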

Compared with A37C C49U G51A, A36U G41A C49G is higher in yeast fitness: no more than 0.5 for the first, 0.601 for the second.

A37C C46U A65C G67C and A36G G41A C60G A65G cannot be ordered by yeast fitness: no more than 0.5 for the first, no more than 0.5 for the second.

A36C A70G and A36C A70C are the same in yeast fitness: 0.605 for the first, 0.605 for the second.

First: A36U G67A
Second: A36U G67C
The yeast fitness of the first is higher: 0.63 for the first, 0.602 for the second.

Going from A36U C61G to A36G A40C A42G, the yeast fitness rises from 0.698 to 0.768.

Compared with A36U A45U C46U U53C, A37C A45G C49G is higher in yeast fitness: no more than 0.5 for the first, 0.578 for the second.

A36U G48A C49A and A37C G38A C55A A65C cannot be ordered by yeast fitness: no more than 0.5 for the first, no more than 0.5 for the second.

First: A36C A57C G68A
Second: A36G A65C G68C
The yeast fitness of the first is higher: 0.541 for the first, no more than 0.5 for the second.

Going from A36U G63C to A36G A65C, the yeast fitness rises from no more than 0.5 to 0.9.

Compared with A36G A65G, A36G U54A C62U is lower in yeast fitness: 0.831 for the first, no more than 0.5 for the second.

Going from A36U C46U G51A U64C to A36C C55U U59A, the yeast fitness falls from 0.597 to no more than 0.5.

Compared with A36C U59A, A36U C49U U54C is lower in yeast fitness: 0.569 for the first, no more than 0.5 for the second.

First: A36U A37C A70G
Second: A36C G41A U53C
The yeast fitness of the first is lower: no more than 0.5 for the first, 0.56 for the second.

Compared with A36C A45U, A36U G50C is lower in yeast fitness: 0.591 for the first, 0.587 for the second.

Going from A36G G52A C62G to A36G U54G, the yeast fitness rises from no more than 0.5 to 0.66.

Compared with A36G U54C, A36G U64A is lower in yeast fitness: 0.906 for the first, 0.796 for the second.

Going from A36G A43U G48C to A36C G56C C66U, the yeast fitness falls from 0.556 to no more than 0.5.

First: A36C U54G
Second: A37C A57U
The yeast fitness of the first is lower: 0.522 for the first, 0.633 for the second.

A36U G50A U59G and A36C U53G cannot be ordered by yeast fitness: no more than 0.5 for the first, no more than 0.5 for the second.

Compared with A36C A57G, A37C A42C C46A is higher in yeast fitness: 0.642 for the first, 0.948 for the second.

Going from A37C C46U A69C to A36U G44A A70G, the yeast fitness falls from 0.682 to no more than 0.5.

Compared with A36U G38A C49G C60G A70G, A36G G48A C49G is higher in yeast fitness: 0.592 for the first, 0.63 for the second.

First: A36G C55A A69U
Second: A36G U59C
The yeast fitness of the first is lower: 0.635 for the first, 1.18 for the second.

Going from A36G A42G C55A to A36G A65U G67A, the yeast fitness rises from no more than 0.5 to 0.502.

Going from A37C C46U to A36C C55U A65C, the yeast fitness falls from 0.946 to 0.632.

A36U A45C C49U and A36C C61U A65U cannot be ordered by yeast fitness: no more than 0.5 for the first, no more than 0.5 for the second.

Compared with A36G A42G A70G, A36G A37U A42U A70G is lower in yeast fitness: 0.54 for the first, no more than 0.5 for the second.

Going from A36G G68A to A36U A45C, the yeast fitness falls from 0.905 to 0.6.

First: A36U A45U
Second: A36G A45G A65U
The yeast fitness of the first is higher: 0.728 for the first, 0.54 for the second.

A36C G48A C66G and A36U G48C C55G cannot be ordered by yeast fitness: no more than 0.5 for the first, no more than 0.5 for the second.

First: A36G G38C
Second: A36G C49A
The yeast fitness of the first is lower: 0.719 for the first, 0.799 for the second.

First: A36G C49G
Second: A37C G38A
The yeast fitness of the first is higher: 0.776 for the first, 0.636 for the second.

First: A37C A40G
Second: A36U A45U A57U
The yeast fitness of the first is higher: 0.716 for the first, no more than 0.5 for the second.

First: A37C A42C
Second: A36C A40G G48A A65U C66U A69U
The yeast fitness of the first is higher: 0.922 for the first, no more than 0.5 for the second.

Compared with A37C G39C C49U, A36G G50C is higher in yeast fitness: no more than 0.5 for the first, 0.723 for the second.

First: A36G G58A
Second: A36G G58C
The yeast fitness of the first is lower: 0.898 for the first, 0.943 for the second.

First: A36G A37G G58C
Second: A37C C49U U54G
The yeast fitness of the first is higher: 0.649 for the first, no more than 0.5 for the second.

Going from A36C A45C C55G C62A G68A to A37C A43G, the yeast fitness rises from 0.575 to 0.988.

First: A37C A43U
Second: A37C A43C
The yeast fitness of the first is higher: 0.992 for the first, 0.931 for the second.

A36U C49G G52C and A37C C60G C66G A70G cannot be ordered by yeast fitness: no more than 0.5 for the first, no more than 0.5 for the second.

Compared with A36U A37G A40C, A36U A43G is higher in yeast fitness: no more than 0.5 for the first, 0.745 for the second.

Compared with A36U A43C, A36C G58C C62U is lower in yeast fitness: 0.569 for the first, no more than 0.5 for the second.

A36G G38C G52C A57U A69U A70G and A36G A45C U47C G48A cannot be ordered by yeast fitness: no more than 0.5 for the first, no more than 0.5 for the second.

Going from A37C to A36G A43C U64C, the yeast fitness falls from 0.913 to 0.687.

Going from A36U C62G G63A to A36C A45C G48A G52C G68A, the yeast fitness falls from 0.569 to no more than 0.5.

Compared with A37C C55U, A37C C55A is lower in yeast fitness: 0.769 for the first, 0.599 for the second.

A36G C55A G67C and A36U A45G C66U A70G cannot be ordered by yeast fitness: no more than 0.5 for the first, no more than 0.5 for the second.

A37C G38C C55U and A36U A37U A45U A65G cannot be ordered by yeast fitness: no more than 0.5 for the first, no more than 0.5 for the second.

Going from A36G C60A A70G to A36G G52C, the yeast fitness rises from no more than 0.5 to 0.674.

Going from A36G G52A to A36G G44U, the yeast fitness falls from 0.744 to 0.711.

Compared with A36G G44C, A36G C55U is lower in yeast fitness: 0.981 for the first, 0.743 for the second.

Compared with A37C C49G A57C A70G, A37C G39C C55U C61A is higher in yeast fitness: 0.516 for the first, 0.532 for the second.

Compared with A37C A43U U47C A69U, A36G C60G is lower in yeast fitness: 0.688 for the first, 0.629 for the second.

First: A36G C60U
Second: A36G C61U
The yeast fitness of the first is lower: 0.793 for the first, 0.891 for the second.

First: A36G C61A
Second: A36U C46G
The yeast fitness of the first is higher: 0.766 for the first, 0.655 for the second.

A36C A42U A43G G63C A69U and A36C A43U U47A U54A cannot be ordered by yeast fitness: no more than 0.5 for the first, no more than 0.5 for the second.

A36C G44A A70C and A36U C61U A65U cannot be ordered by yeast fitness: no more than 0.5 for the first, no more than 0.5 for the second.

First: A36C G48C U53C A70C
Second: A36U U64C
The yeast fitness of the first is lower: no more than 0.5 for the first, 0.581 for the second.

A36U G39C A57U and A36G G41A A43G C60U A70C cannot be ordered by yeast fitness: no more than 0.5 for the first, no more than 0.5 for the second.

First: A36U G41C A45U C49U C60U
Second: A36C C61G A70C
The yeast fitness of the first is lower: no more than 0.5 for the first, 0.569 for the second.

A36U A45G C49A C66U A70G and A36G G38C G52C A57U cannot be ordered by yeast fitness: no more than 0.5 for the first, no more than 0.5 for the second.

First: A37C G38C U54C C61U
Second: A37C A65G G68U
The yeast fitness of the first is lower: 0.678 for the first, 0.801 for the second.

A36U G50A A69U and A36C G38A U54C G58A cannot be ordered by yeast fitness: no more than 0.5 for the first, no more than 0.5 for the second.

A37C C49G A65C and A36U G38A A40G cannot be ordered by yeast fitness: no more than 0.5 for the first, no more than 0.5 for the second.

Compared with A36C A43C, A36U G52A C60G is lower in yeast fitness: 0.626 for the first, no more than 0.5 for the second.

A36U G52A C60A and A37C C62U A70U cannot be ordered by yeast fitness: no more than 0.5 for the first, no more than 0.5 for the second.

First: A36C G50C
Second: A37C G38A G63A
The yeast fitness of the first is lower: 0.54 for the first, 0.549 for the second.

First: A36C G58C
Second: A36C U59C A65G
The yeast fitness of the first is higher: 0.618 for the first, no more than 0.5 for the second.

Compared with A36G G48A U53G, A36C G56C is higher in yeast fitness: no more than 0.5 for the first, 0.793 for the second.

Going from A36C G56A to A36C C62A G67A A70G, the yeast fitness falls from 0.61 to no more than 0.5.

A36G C60A C61G A65U and A36G A42G C46G G68C cannot be ordered by yeast fitness: no more than 0.5 for the first, no more than 0.5 for the second.

Compared with A36C A40G, A36U C46A C66A is lower in yeast fitness: 0.566 for the first, no more than 0.5 for the second.

Going from A36C G39C A65C to A36G A42G C46G, the yeast fitness rises from 0.598 to 0.698.

First: A36G C46G G63A
Second: A36G C49U A70C
The yeast fitness of the first is lower: 0.652 for the first, 0.663 for the second.

Going from A37C C55G G68C to A36U, the yeast fitness rises from 0.556 to 0.714.

Going from A36G to A36C G52A C61A, the yeast fitness falls from 0.993 to no more than 0.5.

Going from A36G A57C A65U to A36G A42C A43U C46A, the yeast fitness rises from no more than 0.5 to 0.861.

Going from A36G C61G A70C to A36C C55G, the yeast fitness falls from 0.661 to 0.556.

Compared with A36C C55A, A36G A42C G67C A69C is higher in yeast fitness: no more than 0.5 for the first, 0.559 for the second.

A36U A40U A57G and A36C U47A G48C C61U cannot be ordered by yeast fitness: no more than 0.5 for the first, no more than 0.5 for the second.

Going from A36G A42U A57U to A36C G68C, the yeast fitness rises from no more than 0.5 to 0.591.

Going from A36U A45U G52C to A36U C62G, the yeast fitness rises from no more than 0.5 to 0.623.

Going from A36C A45U U47C G52C A65U G67C to A37C A45G, the yeast fitness rises from no more than 0.5 to 0.818.

A37C C62G A69C showed a yeast fitness of no more than 0.5.

— the RNAGym collection of RNA variant scans (doi:10.1126/science.aae0568)
